Measurements published in ChEMBL document CHEMBL1155223, “2-Phenylpyrazolo[4,3-d]pyrimidin-7-one as a new scaffold to obtain potent and selective human A3 adenosine receptor antagonists: new insights into the receptor-antagonist recognition” (J Med Chem, 2009).

Assays:
[1] = molecular target: T1, Adenosine receptor A1 (Homo sapiens) (UniProt P30542); assay: Inhibition of [125I]DPCPX binding to human cloned adenosine A1 receptor expressed in CHO cells at 1 uM after 120 mins by scintillation counting; assay type: cell-based; conditions: in the assay text read “[3H]DPCPX” for “[125I]DPCPX”
T1 sequence (whole entry): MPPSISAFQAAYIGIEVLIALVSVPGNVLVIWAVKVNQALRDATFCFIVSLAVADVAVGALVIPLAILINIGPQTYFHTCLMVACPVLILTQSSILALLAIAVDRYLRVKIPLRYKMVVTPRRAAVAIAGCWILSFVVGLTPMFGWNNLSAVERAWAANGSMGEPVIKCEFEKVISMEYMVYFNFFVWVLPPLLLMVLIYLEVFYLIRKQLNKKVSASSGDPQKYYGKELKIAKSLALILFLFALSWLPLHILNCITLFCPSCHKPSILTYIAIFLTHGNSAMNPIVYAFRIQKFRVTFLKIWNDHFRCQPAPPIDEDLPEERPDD
In short: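 Membranes from hA1 CHO (50 μg protein) with [3H]DPCPX 1 nM, 50 mM Tris-HCl pH 7.4, 120 min at 25 °C; nonspecific binding defined by 10 μM CHA. Percent inhibition at 1 μM test compound.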

[2] = molecular target: T2, Adenosine receptor A3 (Homo sapiens) (UniProt P0DMS8); assay: Inhibition of [125I]AB-MECA binding to human cloned adenosine A3 receptor expressed in CHO cells at 1 uM after 120 mins by scintillation counting; assay type: cell-based
T2 sequence (whole entry): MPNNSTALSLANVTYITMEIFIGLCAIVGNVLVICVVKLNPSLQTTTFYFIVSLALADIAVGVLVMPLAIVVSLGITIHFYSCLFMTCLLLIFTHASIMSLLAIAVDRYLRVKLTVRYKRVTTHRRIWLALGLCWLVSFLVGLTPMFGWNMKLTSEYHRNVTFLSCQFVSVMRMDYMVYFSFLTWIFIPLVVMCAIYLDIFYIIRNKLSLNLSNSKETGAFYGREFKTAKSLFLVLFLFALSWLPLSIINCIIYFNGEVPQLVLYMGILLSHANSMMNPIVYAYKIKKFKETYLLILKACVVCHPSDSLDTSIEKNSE
In short: (§1)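 hA3 CHO membranes (50 μg protein) incubated with [125I]AB-MECA 0.5 nM in 50 mM Tris-HCl, 10 mM MgCl2, 1 mM EDTA, pH 7.4, 120 min at 4 °C; six to eight ligand concentrations. Nonspecific binding with 1 μM AB-MECA. Ki via Cheng–Prusoff, mean ± SEM of four assays in duplicate; percent inhibition given at 1 μM.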

[3] = molecular target: Adenosine receptor A2a (Homo sapiens) (UniProt P29274); assay: Inhibition of [125I]Z241385 binding to human cloned adenosine A2A receptor expressed in CHO cells at 1 uM after 120 mins by scintillation counting; assay type: cell-based
[4] = molecular target: T3, Adenosine receptor A2b (Homo sapiens) (UniProt P29275); assay: Antagonist activity at human adenosine A2B receptor expressed in CHO cells assessed as inhibition of NECA-stimulated [3H]cAMP production at 1 uM by scintillation counting; assay type: functional, cell-based
T3 sequence (whole entry): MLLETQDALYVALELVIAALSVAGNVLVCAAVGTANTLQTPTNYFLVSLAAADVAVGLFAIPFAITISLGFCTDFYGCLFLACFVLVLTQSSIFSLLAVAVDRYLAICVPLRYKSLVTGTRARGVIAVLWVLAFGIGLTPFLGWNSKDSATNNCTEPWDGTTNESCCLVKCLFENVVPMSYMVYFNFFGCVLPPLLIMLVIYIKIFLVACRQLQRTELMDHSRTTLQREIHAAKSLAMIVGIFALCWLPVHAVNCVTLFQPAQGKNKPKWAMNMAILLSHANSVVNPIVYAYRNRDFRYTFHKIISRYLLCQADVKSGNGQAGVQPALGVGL
In short: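 Suspended CHO cells stably expressing hA2B (1 × 10⁶ cells/assay) in buffer with adenosine deaminase 2 IU/mL and Ro 20-1724, preincubated 10 min at 37 °C, pH 7.4. Stimulated with NECA 200 nM; compound at 1 μM; percent inhibition reported. Stopped with cold 6% TCA, ether-extracted, cAMP quantified by [3H]cAMP competition with beef adrenal binding protein.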

[5] = molecular target: T2, Adenosine receptor A3 (Homo sapiens); conditions: CHO, 1 uM
[6] = molecular target: T4, Adenosine receptor A3 (Homo sapiens, UniProt P0DMS8); assay: Displacement of [125I]AB-MECA from human cloned adenosine A3 receptor expressed in CHO cells after 120 mins by scintillation counting; assay type: cell-based; in short: as §1
T4 sequence (P0DMS8 whole entry): T2 sequence (whole entry)

[7] = molecular target: T4, Adenosine receptor A3; assay: Antagonist activity at human cloned adenosine A3 receptor expressed in CHO cells assessed as inhibition of Cl-IB-MECA-inhibited [3H]cAMP production by scintillation counting; assay type: functional, cell-based
In short: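 hA3-transfected CHO cells (1 × 10⁶ cells/assay), preincubated 10 min at 37 °C with adenosine deaminase 2 IU/mL plus Ro 20-1724, pH 7.4; forskolin 1 μM and Cl-IB-MECA 100 nM present. Stopped with cold 6% TCA; cAMP measured by [3H]cAMP binding-protein competition. IC50 from sigmoid nonlinear regression, mean ± SEM of four experiments; single-point data at 1 μM as percent inhibition.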

Adenosine receptor A2a (Homo sapiens), sequence (P29274 whole entry): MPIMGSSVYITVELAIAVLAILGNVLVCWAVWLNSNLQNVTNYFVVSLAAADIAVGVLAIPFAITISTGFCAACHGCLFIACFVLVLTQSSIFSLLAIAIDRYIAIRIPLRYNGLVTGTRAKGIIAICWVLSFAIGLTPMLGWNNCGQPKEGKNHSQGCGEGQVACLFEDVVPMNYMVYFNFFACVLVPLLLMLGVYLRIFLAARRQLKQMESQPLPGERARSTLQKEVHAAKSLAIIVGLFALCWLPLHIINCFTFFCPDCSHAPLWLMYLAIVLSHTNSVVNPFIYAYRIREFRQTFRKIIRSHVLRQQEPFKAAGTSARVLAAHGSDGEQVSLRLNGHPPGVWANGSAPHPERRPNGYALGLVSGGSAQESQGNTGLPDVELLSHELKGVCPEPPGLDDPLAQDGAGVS

Row | Structure (SMILES) | inhibition [1] [%] | inhibition [2] [%] | inhibition [3] [%] | inhibition [4] [%] | inhibition [5] [%] | Ki [6] [nM] | IC50 [7] [nM]
1 | COc1ccc(-n2cc3nc(-c4ccccc4)[nH]c(=O)c3n2)cc1 | 1 | 16 | 1 | 5 | – | – | –
2 | Nc1nc(NCCc2ccc(O)cc2)nc2nc(-c3ccco3)nn12 | – | 5 | – | – | 2 | – | –
3 | COc1ccc(-n2cc3nc(Cc4ccccc4)[nH]c(=O)c3n2)cc1 | 10 | – | 1 | 4 | – | 250 | 850
4 | O=c1[nH]cnc2cn(-c3ccccc3)nc12 | 1 | – | 1 | 3 | – | 185 | 725
5 | O=c1[nH]c(=O)c2nn(-c3ccccc3)cc2[nH]1 | 4 | 12 | 5 | 2 | – | – | –
6 | COc1ccc(-n2cc3nc[nH]c(=O)c3n2)cc1 | 2 | – | 1 | 3 | – | 54 | 270
7 | O=c1[nH]c(Cc2ccccc2)nc2cn(-c3ccccc3)nc12 | 11 | – | 1 | 4 | 6 | 900 | –
8 | Cc1cccc(-n2cc3nc(C)[nH]c(=O)c3n2)c1 | 4 | – | 1 | 2 | – | 72 | 354
9 | O=c1[nH]c(-c2ccccc2)nc2cn(-c3ccccc3)nc12 | 22 | 10 | 10 | 4 | – | – | –

More lines, in order of falling Ki [6], values ahead:

Row | inhibition [1] [%] | inhibition [2] [%] | inhibition [3] [%] | inhibition [4] [%] | inhibition [5] [%] | Ki [6] [nM] | IC50 [7] [nM] | Structure (SMILES)
10 | 11 | – | 6 | 1 | – | 52 | 245 | CCc1nc2cn(-c3ccccc3)nc2c(=O)[nH]1
11 | 9 | – | 1 | 2 | – | 16 | 87 | Cc1nc2cn(-c3ccccc3)nc2c(=O)[nH]1
12 | 1 | – | 1 | 5 | – | 14 | 63 | CCc1nc2cn(-c3ccc(OC)cc3)nc2c(=O)[nH]1
13 | 1 | – | 1 | 4 | – | 10 | 46 | Cc1ccc(-n2cc3nc(C)[nH]c(=O)c3n2)cc1
14 | 5 | – | 1 | 2 | – | 1.2 | 5.2 | COc1ccc(-n2cc3nc(C)[nH]c(=O)c3n2)cc1
